Article PMC3075368 (Journal of molecular and cellular cardiology, 2011)
Like-named read-outs stand apart in the source and are kept apart here. Bridge positions count the residues as written; N and C are the ends. Ends that are not written are not given here.

Experiments:
ischemic left ventricle = experiment: Western analysis of post-ischemic cardiac tissue with anti-mCherry antibody; assay type: in vivo, mouse; conditions: versus negative controls
In short: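 Mice had 15 min ischemia then 5 min reperfusion. Recombinant Sumo-mCherry–test peptide (Ni-NTA plus size-exclusion purified; 10 mg/mL PBS stock) was given 1 mg i.v. Controls were unconjugated Sumo-mCherry, linear or scrambled peptide fusions, and PBS. After 5 min circulation, ischemic LV, non-ischemic LV and RV were snap frozen, RIPA-homogenized, sonicated and centrifuged, then blotted with rabbit anti-RFP. Three blinded sets, 5 mice each.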

alpha-B crystalline = target: T1, alpha-B crystalline (Homo sapiens, UniProt P02511); experiment: Surface Plasmon Resonance assay; assay type: binding; conditions: biotinylated peptide on streptavidin coated chips, Biacore 2000
T1 sequence (P02511 1-175): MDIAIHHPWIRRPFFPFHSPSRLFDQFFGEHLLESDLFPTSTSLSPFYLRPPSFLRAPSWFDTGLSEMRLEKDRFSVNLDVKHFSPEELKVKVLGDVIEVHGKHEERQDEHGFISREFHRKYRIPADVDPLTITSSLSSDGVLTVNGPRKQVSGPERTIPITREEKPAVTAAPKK

[1] = test system: heart function in rats after ischemia/reperfusion injury
[2] = test system: heart function in rats after ischemia/reperfusion injury; conditions: rat, in vivo
[3] = echocardiography, 24 hours after administration, n=4, mean ± SEM
[4] = hemodynamic measurement, 24 hours after administration, n=4, mean ± SEM

With Sumo-mCherry-CSTSMLKAC as the substance, how does the “homing of the protein to post-ischemic cardiac tissue” value (ischemic left ventricle) read?
Its value is “clear homing”.

With CSTSMLKAC (disulfide 1-9 (inferred)) as the substance, how does the “interaction with alpha-B crystalline” value (alpha-B crystalline) read?
The value was “a significant interaction between CSTSMLKAC and alpha-B crystalline was not demonstrated”.

What about the Body weight ([1]; 24 hours after administration, n=4, mean ± SEM) of the same substance?
The Body weight was 260.25 ± 13.14 g.

And the “impairment in LV contractile function” value ([1]; 24 hours after systemic administration, versus scrambled peptide and PBS, n=4 each)?
The value was “did not induce any significant impairment”.

And the “% Fractional shortening” value [1, 3]?
The value was 54.05±6.72%.

What about the Anterior wall thickness [1, 3] of the same substance?
The Anterior wall thickness was 2.00±0.04 mm.

What about the End-diastolic dimension [1, 3] of the same substance?
Its End-diastolic dimension is 5.33±0.36 mm.

And the End-systolic dimension [1, 3]?
The End-systolic dimension was 2.49±0.51 mm.

What about the Posterior wall thickness [1, 3] of the same substance?
The Posterior wall thickness was 1.73±0.10 mm.

What about the Cardiac index [1, 4] of the same substance?
Its Cardiac index is 19.87±2.54 ml/min per 100 g.

And the Cardiac output [1, 4]?
Its Cardiac output is 51430 ± 6708 µL/min.

What about the Ejection fraction [1, 4] of the same substance?
The Ejection fraction was 28.44±2.09%.

And the End-diastolic pressure [1, 4]?
Its End-diastolic pressure is 3.96±0.67 mmHg.

What about the End-diastolic volume [1, 4] of the same substance?
Its End-diastolic volume is 393.56 ± 25.62 µL.

And the End-systolic pressure [1, 4]?
The End-systolic pressure was 119±3.16 mmHg.

What about the End-systolic volume [1, 4] of the same substance?
The End-systolic volume was 280.76 ± 15.91 µL.

And the Stroke volume [1, 4]?
The Stroke volume was 112.82 ± 13.61 µL.

What does the source list for “CSKTALSMC (disulfide 1-9 (inferred)) [scrambled peptide]”?
% Fractional shortening [2]: 43.20±3.22%; Anterior wall thickness [2]: 2.08±0.08 mm; Cardiac index [2]: 20.96±4.48 ml/min per 100 g; Cardiac output [2]: 44530 ± 7633 µL/min; Ejection fraction [2]: 27.89±3.01%; End-diastolic dimension [2]: 5.16±0.23 mm; End-diastolic pressure [2]: 3.08±0.22 mmHg; End-diastolic volume [2]: 362.72 ± 14.82 µL; End-systolic dimension [2]: 2.93±0.18 mm; End-systolic pressure [2]: 120.1±3.48 mmHg; End-systolic volume [2]: 260.91 ± 10.99 µL; Heart rate [2]: 430.75±20.59 beats/min; LVM/BW [2]: 2.94±0.32; Left ventricle mass [2]: 646 ± 55.48 g; Posterior wall thickness [2]: 1.83±0.06 mm; Stroke volume [2]: 101.81 ± 13.74 µL
